How the values were obtained:
[1] = biological target: 5-hydroxytryptamine receptor 6 (Homo sapiens, UniProt P50406); test: Binding affinity towards 5-hydroxytryptamine 6 receptor using [3H]- LSD as radioligand
Summary of the method: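 Membranes from HEK293 cells expressing recombinant human 5-HT6 receptor. Displacement of [3H]LSD binding measured; IC50 derived.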

Cytochrome P450 3A4 [2] = biological target: T1, Cytochrome P450 3A4 (Homo sapiens, UniProt P08684); test: Inhibition of recombinant human Cytochrome P450 3A4 with BFC; type: ADME
T1 sequence (P08684 whole entry): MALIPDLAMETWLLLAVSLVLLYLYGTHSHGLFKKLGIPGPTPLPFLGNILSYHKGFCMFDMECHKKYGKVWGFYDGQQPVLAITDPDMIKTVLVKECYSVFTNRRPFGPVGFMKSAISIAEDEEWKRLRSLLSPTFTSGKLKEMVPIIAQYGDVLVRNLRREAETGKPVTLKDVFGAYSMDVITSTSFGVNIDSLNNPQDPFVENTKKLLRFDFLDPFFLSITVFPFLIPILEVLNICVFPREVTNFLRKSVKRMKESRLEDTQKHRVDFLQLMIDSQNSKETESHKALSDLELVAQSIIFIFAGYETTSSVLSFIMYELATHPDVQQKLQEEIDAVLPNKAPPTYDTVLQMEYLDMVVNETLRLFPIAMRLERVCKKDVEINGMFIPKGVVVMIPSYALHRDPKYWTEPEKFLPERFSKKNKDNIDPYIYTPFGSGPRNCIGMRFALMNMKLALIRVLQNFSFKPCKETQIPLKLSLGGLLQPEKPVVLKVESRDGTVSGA
Summary of the method: (§1)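 Recombinant human CYP enzymes with fluorogenic substrates. CYP1A2: 3-cyano-7-ethoxycoumarin deethylation. CYP2C9: 7-methoxy-4-trifluoromethylcoumarin dealkylation. CYP2D6: 3-[2-(N,N-diethyl-N-methylamino)ethyl]-7-methoxy-4-methylcoumarin demethylation. CYP3A4: benzoylresorufin or 7-benzyloxy-4-trifluoromethylcoumarin dealkylation, tested separately. IC50 for metabolism inhibition reported as mean ± SEM (n = 7).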

Cytochrome P450 2C9 = Cytochrome P450 2C9 (Homo sapiens, UniProt P11712); test: Inhibition of recombinant human Cytochrome P450 2C9; type: ADME; summary of the method: as §1
Cytochrome P450 2C9, sequence (P11712 whole entry): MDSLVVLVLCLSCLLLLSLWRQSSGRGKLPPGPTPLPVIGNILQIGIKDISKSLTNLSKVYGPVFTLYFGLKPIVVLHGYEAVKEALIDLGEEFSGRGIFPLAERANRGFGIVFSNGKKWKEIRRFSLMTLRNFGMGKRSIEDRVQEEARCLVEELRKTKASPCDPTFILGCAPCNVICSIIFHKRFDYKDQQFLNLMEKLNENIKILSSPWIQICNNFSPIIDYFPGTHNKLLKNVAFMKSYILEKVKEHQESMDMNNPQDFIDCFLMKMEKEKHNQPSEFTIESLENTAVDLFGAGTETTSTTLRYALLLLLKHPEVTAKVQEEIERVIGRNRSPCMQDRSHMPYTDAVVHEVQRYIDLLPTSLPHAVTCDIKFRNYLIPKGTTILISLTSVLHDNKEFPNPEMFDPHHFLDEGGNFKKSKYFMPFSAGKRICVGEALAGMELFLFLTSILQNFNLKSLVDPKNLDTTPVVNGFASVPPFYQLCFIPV

Cytochrome P450 2D6 = Cytochrome P450 2D6 (Homo sapiens, UniProt P10635); test: Inhibition of recombinant human Cytochrome P450 2D6; type: ADME; summary of the method: as §1
Cytochrome P450 2D6, sequence (P10635 whole entry): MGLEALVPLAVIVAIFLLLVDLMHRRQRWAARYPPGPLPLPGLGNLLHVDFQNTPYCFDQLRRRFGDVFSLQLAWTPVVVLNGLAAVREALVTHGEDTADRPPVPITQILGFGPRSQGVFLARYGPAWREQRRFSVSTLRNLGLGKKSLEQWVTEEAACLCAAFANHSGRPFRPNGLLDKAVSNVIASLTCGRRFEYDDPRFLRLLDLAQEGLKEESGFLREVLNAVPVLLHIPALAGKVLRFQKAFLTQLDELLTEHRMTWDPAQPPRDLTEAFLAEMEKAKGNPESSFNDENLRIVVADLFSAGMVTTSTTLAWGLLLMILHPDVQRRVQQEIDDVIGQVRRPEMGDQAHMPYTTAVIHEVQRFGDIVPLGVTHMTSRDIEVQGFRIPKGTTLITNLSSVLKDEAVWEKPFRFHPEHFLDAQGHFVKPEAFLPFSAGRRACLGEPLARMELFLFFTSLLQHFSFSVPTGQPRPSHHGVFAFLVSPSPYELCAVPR

[3] = biological target: Cytochrome P450 2C19 (Homo sapiens) (UniProt P33261); test: Inhibition of recombinant human Cytochrome P450 2C19
Cytochrome P450 2C19 (Homo sapiens), sequence (P33261 whole entry, looked up): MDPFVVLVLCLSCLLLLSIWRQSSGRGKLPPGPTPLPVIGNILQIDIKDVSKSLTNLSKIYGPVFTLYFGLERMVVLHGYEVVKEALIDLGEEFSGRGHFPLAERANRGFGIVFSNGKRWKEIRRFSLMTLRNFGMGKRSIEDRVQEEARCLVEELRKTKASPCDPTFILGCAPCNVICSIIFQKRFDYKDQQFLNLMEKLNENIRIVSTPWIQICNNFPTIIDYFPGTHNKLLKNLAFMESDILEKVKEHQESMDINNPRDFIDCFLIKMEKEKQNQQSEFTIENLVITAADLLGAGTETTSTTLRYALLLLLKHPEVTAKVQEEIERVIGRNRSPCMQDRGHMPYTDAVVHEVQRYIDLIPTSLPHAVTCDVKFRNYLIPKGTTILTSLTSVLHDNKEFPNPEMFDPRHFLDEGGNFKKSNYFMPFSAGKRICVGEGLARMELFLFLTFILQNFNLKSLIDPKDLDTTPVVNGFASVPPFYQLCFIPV

[4] = Apparent dissociation constant was determined
Summary of the method: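 Human 5-HT6 receptor expressed in HEK293 cells with coexpressed Gα15, read out as 5-HT-stimulated Ca2+ mobilization. 5-HT EC50 was measured without antagonist and with increasing antagonist concentrations. Dose ratio is EC50 with antagonist divided by EC50 for 5-HT alone. Schild plot of log(dose ratio − 1) vs −log[antagonist]. Triplicate points; experiment repeated at least twice.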

Cytochrome P450 1A2 = biological target: T2, Cytochrome P450 1A2 (Homo sapiens, UniProt P05177); test: Inhibition of recombinant human Cytochrome P450 1A2; type: ADME; summary of the method: as §1
T2 sequence (P05177 whole entry): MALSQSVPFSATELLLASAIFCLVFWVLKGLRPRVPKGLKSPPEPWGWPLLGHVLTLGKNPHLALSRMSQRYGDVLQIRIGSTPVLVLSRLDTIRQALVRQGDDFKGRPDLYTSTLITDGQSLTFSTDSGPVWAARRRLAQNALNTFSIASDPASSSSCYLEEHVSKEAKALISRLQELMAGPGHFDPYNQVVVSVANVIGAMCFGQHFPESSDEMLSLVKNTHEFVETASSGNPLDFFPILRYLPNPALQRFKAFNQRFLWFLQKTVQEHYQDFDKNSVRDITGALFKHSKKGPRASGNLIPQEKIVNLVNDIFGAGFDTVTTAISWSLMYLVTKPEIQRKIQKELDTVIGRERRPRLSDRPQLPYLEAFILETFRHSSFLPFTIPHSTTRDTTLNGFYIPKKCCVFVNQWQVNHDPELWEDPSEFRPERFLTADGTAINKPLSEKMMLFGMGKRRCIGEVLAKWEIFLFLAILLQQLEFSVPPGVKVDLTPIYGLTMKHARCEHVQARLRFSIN

Cytochrome P450 3A4 [5] = biological target: T1, Cytochrome P450 3A4; test: Inhibition of recombinant human Cytochrome P450 3A4 with BzRes; type: ADME; summary of the method: as §1

5-hydroxytryptamine receptor 6, sequence (P50406 whole entry): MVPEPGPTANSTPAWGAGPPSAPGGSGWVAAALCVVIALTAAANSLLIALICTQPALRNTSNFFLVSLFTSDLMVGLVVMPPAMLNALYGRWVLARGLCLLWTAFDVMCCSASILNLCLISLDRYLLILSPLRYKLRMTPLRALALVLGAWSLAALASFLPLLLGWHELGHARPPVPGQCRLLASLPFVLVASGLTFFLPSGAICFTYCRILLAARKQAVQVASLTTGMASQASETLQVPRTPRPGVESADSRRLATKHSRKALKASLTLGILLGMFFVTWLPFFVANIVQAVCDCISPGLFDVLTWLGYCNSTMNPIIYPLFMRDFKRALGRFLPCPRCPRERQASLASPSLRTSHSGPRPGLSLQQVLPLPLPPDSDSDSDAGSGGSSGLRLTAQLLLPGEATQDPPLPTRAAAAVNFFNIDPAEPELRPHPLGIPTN

| Structure (SMILES) | IC50 [1] [nM] | also measured |
| --- | --- | --- |
| CSc1nc2c3ccccc3ccn2c(=N)c1S(=O)(=O)c1ccccc1 | 68.9 | – |
| CCc1ccn2c(=N)c(S(=O)(=O)c3ccccc3)c(SC)nc2c1 | 70.1 | – |
| CNc1cc(NS(=O)(=O)c2ccc(N)cc2)nc(NC)n1 | 26.3 | – |
| CSc1nc2ccc(F)cn2c(=N)c1S(=O)(=O)c1ccccc1 | 87.6 | – |
| N#C/C(=C\Nc1ccccn1)S(=O)(=O)c1ccccc1 | 524 | – |

Continued by falling IC50 [1], values first:

| IC50 [1] [nM] | Structure (SMILES) | also measured |
| --- | --- | --- |
| 3580 | CCCS(=O)(=O)c1c(SC)nc2ccccn2c1=N | – |
| 269 | CSc1nc2c(Br)cc(C)cn2c(=N)c1S(=O)(=O)c1ccccc1 | – |
| 79.2 | CSc1nc2ccccn2c(=N)c1S(=O)(=O)c1ccc2ccccc2c1 | – |
| 4 | CSc1nc2ccccn2c(=N)c1S(=O)(=O)c1ccccc1 | IC50 (Cytochrome P450 3A4 [2]): > 40 µM; IC50 (Cytochrome P450 2C9): 24.2 µM; IC50 (Cytochrome P450 2D6): > 40 µM; IC50 [3]: 860 nM; Kd [4]: 4.7 nM; IC50 (Cytochrome P450 1A2): > 40 µM; IC50 (Cytochrome P450 3A4 [5]): > 40 µM |

Source: ChEMBL document CHEMBL1145753, “Identification of a potent and selective 5-HT(6) antagonist: one-step synthesis of (E)-3-(benzenesulfonyl)-2- (methylsulfanyl)pyrido[1,2-a]pyrimidin-4-ylidenamine from 2-(benzenesulfonyl)-3,3-bis(methylsulfanyl)acrylonitrile” (J Med Chem, 2003)
